Data set [1] can be described thus: Metabolic stability in mouse liver microsomes assessed as parent compound remaining after 15 mins. It counts as ADME, Microsome. Conditions: read-out: Stability. For orientation: Liver microsomes are a subcellular fraction often used to study metabolism.
Data set [2] can be described thus: Elimination half life in CD-1 mouse at 1 mg/kg, iv. The class given is ADME, organism-based. Conditions: in vivo, read-out: beta t1/2 (converted). An outline of the steps:
(§1)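 CD-1 mice, single dose. The i.v. dose was 1 mg/kg in 40% PEG400/5% ethanol/55% water (v/v/v). The p.o. dose was 10 mg/kg in 20% PEG400/80% (0.5% (w/v) CMC with 0.25% (v/v) Tween 80) (v/v). Plasma samples were analysed to derive Cl, T1/2, Vz, AUC0-inf, Cmax, Tmax and oral bioavailability F.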

A short description of data set [3]: AUC (0 to infinity) in CD-1 mouse at 1 mg/kg, iv. More on the design: dose 1 mg/kg, time infinity, route intravenous. The class given is ADME, organism-based. Conditions: in vivo. In a few lines: as §1
Data set [4] can be described thus: Metabolic stability in human liver microsomes assessed as parent compound remaining after 15 mins. The class given is ADME, Microsome. Conditions: read-out: Stability.
Data set [5] can be described thus: Oral bioavailability in CD-1 mouse at 10 mg/kg. It counts as ADME, organism-based. Conditions: in vivo. An outline of the steps:
as §1

Data set [6] is described as follows: AUC (0 to infinity) in CD-1 mouse at 10 mg/kg, po. It counts as ADME, organism-based. The arrangement: dose 10 mg/kg, time infinity, route oral. Conditions: in vivo. An outline of the steps: as §1
The nature of data set [7]: Elimination half life in hamster at 10 mg/kg, po. The class given is ADME, organism-based. As to conditions: cricetinae, in vivo, read-out: beta t1/2 (converted).
A short description of data set [8]: Tmax in hamster at 10 mg/kg, po. It counts as ADME, organism-based. Conditions: cricetinae, in vivo.
A short description of data set [9]: Tmax in CD-1 mouse at 10 mg/kg, po. It counts as ADME, organism-based. As to conditions: in vivo. In a few lines: as §1
Data set [10] can be described thus: Clearance in CD-1 mouse at 1 mg/kg, iv. It counts as ADME, organism-based. Conditions: in vivo. An outline of the steps:
as §1

The nature of data set [11]: Cmax in CD-1 mouse at 10 mg/kg, po. More on the design: dose 10 mg/kg, route oral. The class given is ADME, organism-based. As to conditions: in vivo. An outline of the steps: as §1
Data set [12] in a line: Cmax in CD-1 mouse at 1 mg/kg, iv. It counts as ADME, organism-based. More on the design: dose 1 mg/kg, route intravenous. Conditions: in vivo. An outline of the steps: as §1
For data set [13], the target named is T1, Toxin B (Clostridioides difficile, UniProt P18177). Kind of data set: Inhibition of Clostridium difficile toxin B […] CHO cells assessed as reduction in caspase 3/7 activation pre-incubated for 1 hr before TcdB addition by luminescence based assay. It counts as cell-based.
T1 sequence (P18177 whole entry): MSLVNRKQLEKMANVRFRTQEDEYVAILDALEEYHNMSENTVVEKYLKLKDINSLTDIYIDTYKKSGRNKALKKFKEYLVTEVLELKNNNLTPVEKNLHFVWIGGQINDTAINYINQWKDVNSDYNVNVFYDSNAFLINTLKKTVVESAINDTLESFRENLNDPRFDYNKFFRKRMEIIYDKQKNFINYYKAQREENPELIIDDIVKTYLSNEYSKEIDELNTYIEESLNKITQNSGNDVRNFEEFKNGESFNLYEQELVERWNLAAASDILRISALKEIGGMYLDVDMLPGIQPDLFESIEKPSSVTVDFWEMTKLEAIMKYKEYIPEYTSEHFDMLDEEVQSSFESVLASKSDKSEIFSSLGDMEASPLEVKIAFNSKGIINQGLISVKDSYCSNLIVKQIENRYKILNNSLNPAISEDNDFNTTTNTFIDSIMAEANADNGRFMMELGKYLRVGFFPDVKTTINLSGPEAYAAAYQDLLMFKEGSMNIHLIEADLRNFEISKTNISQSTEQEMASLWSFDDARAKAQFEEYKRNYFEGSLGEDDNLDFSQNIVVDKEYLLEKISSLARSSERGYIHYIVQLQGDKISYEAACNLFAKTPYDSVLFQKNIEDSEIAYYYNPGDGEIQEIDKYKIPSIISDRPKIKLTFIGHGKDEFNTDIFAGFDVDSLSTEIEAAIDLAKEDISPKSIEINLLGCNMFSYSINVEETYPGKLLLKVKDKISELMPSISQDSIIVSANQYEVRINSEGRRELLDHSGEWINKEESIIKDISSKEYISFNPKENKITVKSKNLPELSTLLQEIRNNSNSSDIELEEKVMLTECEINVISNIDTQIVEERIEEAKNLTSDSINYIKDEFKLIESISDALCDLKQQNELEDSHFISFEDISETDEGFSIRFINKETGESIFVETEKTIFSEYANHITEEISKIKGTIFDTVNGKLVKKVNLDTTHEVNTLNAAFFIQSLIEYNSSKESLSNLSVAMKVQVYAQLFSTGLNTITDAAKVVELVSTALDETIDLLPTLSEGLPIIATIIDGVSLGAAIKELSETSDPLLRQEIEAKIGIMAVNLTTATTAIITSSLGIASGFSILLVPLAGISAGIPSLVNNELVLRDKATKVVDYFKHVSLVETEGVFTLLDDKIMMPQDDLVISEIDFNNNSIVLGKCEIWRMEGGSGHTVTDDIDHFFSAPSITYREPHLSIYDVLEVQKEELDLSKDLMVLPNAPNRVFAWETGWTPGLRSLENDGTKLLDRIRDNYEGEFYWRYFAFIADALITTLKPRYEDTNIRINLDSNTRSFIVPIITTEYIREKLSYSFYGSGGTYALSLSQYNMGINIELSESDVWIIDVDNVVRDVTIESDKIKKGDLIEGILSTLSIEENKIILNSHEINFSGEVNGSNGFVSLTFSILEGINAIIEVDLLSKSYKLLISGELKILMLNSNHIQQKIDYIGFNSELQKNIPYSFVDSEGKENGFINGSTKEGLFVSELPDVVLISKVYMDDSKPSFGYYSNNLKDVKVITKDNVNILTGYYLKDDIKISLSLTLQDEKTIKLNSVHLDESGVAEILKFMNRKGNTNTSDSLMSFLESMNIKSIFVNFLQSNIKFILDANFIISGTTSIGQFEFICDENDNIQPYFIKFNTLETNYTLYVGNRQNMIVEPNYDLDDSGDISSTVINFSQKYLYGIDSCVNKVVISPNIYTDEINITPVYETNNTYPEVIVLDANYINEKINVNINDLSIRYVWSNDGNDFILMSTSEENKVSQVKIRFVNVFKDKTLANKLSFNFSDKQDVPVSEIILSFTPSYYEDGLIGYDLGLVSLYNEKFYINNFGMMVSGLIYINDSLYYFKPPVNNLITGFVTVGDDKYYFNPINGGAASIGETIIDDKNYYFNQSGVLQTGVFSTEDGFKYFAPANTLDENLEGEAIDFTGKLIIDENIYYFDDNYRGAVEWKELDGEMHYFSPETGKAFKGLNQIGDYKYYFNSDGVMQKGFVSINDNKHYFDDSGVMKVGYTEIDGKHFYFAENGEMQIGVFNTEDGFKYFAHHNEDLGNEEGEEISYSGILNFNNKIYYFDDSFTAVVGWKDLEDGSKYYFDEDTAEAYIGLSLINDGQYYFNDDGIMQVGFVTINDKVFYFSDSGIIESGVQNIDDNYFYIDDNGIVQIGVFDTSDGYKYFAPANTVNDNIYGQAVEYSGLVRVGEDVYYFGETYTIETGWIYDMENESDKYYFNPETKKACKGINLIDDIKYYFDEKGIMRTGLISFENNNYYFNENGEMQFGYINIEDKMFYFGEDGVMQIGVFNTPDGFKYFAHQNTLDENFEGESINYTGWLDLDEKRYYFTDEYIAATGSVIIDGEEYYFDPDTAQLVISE
In data set [14] the target is Toxin A (Clostridioides difficile, UniProt P16154). Kind of data set: Inhibition of Clostridium difficile toxin A […] CHO cells assessed as reduction in caspase 3/7 activation pre-incubated for 1 hr before TcdA addition by luminescence based assay. It counts as cell-based.
Chain of Toxin A (P16154 whole entry): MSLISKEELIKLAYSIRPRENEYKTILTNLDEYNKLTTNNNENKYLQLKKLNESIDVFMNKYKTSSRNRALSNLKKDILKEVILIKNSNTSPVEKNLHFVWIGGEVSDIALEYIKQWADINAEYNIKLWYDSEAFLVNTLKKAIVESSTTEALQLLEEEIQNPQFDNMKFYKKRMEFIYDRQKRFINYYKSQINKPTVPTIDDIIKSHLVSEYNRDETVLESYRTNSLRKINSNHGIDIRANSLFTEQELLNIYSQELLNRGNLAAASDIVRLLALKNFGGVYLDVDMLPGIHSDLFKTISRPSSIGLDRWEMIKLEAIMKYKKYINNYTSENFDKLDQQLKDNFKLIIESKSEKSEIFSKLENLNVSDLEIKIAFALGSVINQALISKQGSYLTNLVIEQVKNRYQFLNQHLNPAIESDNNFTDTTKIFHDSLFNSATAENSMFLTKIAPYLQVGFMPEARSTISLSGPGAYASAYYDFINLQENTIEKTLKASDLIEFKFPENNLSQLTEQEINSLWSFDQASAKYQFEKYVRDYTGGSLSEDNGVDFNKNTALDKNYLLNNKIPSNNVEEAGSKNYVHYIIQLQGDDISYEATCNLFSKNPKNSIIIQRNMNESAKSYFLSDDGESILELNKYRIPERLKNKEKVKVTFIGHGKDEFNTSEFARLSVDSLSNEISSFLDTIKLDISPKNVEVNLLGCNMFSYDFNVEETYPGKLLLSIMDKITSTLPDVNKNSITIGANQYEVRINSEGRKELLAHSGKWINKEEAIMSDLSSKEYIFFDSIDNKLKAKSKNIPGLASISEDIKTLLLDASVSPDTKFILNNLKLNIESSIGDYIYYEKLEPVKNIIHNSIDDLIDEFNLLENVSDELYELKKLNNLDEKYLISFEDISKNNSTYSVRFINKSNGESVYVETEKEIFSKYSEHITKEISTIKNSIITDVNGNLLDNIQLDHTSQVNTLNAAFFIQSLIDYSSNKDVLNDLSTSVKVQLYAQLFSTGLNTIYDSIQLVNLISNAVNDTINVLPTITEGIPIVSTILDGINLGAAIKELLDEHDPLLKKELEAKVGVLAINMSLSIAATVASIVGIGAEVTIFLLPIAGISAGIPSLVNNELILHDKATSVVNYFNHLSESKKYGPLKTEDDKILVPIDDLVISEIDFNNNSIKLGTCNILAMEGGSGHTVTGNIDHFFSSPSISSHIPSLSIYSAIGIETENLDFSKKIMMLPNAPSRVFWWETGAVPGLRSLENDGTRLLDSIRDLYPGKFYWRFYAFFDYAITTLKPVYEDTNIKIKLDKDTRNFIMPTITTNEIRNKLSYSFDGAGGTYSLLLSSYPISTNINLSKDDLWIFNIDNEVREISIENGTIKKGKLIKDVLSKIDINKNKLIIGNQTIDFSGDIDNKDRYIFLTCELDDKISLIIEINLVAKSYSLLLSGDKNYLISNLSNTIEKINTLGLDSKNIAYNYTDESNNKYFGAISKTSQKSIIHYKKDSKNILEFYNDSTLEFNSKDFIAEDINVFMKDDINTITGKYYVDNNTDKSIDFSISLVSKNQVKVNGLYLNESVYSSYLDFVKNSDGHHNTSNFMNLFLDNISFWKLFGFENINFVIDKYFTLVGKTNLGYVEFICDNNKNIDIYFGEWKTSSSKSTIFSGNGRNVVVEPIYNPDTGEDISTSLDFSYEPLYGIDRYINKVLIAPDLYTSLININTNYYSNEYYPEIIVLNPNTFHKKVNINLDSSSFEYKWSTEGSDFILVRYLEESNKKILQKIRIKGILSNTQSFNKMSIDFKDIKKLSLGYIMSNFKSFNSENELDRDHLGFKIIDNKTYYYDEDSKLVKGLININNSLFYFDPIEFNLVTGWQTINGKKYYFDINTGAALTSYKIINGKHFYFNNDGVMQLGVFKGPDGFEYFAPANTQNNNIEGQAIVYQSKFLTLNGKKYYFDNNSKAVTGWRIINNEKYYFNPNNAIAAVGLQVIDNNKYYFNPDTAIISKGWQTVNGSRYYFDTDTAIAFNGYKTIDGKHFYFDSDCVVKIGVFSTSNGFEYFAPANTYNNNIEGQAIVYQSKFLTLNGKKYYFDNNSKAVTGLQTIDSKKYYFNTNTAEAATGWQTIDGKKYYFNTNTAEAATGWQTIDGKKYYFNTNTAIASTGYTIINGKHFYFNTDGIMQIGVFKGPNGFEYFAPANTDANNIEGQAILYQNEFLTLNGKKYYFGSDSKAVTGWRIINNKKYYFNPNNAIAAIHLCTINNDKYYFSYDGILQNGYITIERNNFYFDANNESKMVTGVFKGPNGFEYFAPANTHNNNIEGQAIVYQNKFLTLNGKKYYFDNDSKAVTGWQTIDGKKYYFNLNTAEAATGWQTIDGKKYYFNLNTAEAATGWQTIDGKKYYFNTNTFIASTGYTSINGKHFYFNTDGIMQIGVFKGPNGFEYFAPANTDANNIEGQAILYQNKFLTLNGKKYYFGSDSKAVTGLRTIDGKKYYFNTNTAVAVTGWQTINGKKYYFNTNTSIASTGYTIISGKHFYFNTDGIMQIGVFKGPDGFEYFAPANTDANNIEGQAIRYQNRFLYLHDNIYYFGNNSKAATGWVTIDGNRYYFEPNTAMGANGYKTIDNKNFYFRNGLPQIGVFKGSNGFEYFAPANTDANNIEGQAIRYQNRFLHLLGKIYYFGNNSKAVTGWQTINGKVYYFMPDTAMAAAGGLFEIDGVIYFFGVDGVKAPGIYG
The nature of data set [15]: AUC(infinity) in hamster at 10 mg/kg, po. More on the design: dose 10 mg/kg, time infinity, route oral. Conditions: cricetinae, in vivo. The class given is ADME, organism-based.
For data set [16], the target named is T1, Toxin B. Kind of data set: Inhibition of C-terminal 6-His tagged recombinant Clostridium difficile toxin B glucosyltransferase domain assessed as reduction in UDP-glucose hydrolysis activity using UDP-glucose substrate and ADP Alexa633 tracer incubated for 3 hrs by fluorescence polarization assay. A general note: Polarisation of emitted light reports the rotation of a fluorescent probe.

In data set [17] the test system is Clostridioides difficile. The experiment in a line: Antibacterial activity against Clostridium difficile infected hamster assessed as host survival at 50 mg/kg, po bid treated for 7 days (reference value: 2.3 days). The class given is functional.
The nature of data set [18]: Cmax in hamster at 10 mg/kg, po. It counts as ADME, organism-based. The arrangement: dose 10 mg/kg, route oral. Conditions: cricetinae, in vivo.
Data set [19] in a line: Apparent oral clearance in hamster at 10 mg/kg, po. Conditions: cricetinae, in vivo. It counts as ADME, organism-based.
Data set [20] is described as follows: Apparent volume of distribution during terminal phase in CD-1 mouse at 1 mg/kg, iv. It counts as ADME, organism-based. Conditions: in vivo. In a few lines: as §1
The test system of data set [21] is Clostridioides difficile. The experiment in a line: Antibacterial activity against Clostridium difficile infected hamster assessed as host survival at 5 mg/kg, po bid treated for 7 days (reference value: 2.3 days). The class given is functional.

As to `O=C(Nc1ccc(C(F)(F)F)cn1)c1ccc(CN2C(=O)c3ccc(Cl)cc3NC(=O)[C@H]2Cc2ccccn2)cc1Cl`, the values for the remaining at 0.25 h in data set [1] and in [4] were 92% and 94%, respectively. In addition, the values for the half-life in [2] and in data set [7] were 2.6 h and 10 h, respectively. In addition, the AUC(0-inf) (in general, total exposure, with the tail of the curve extrapolated) in [3] came to 592 ng·h/mL; in data set [6] it was 9420 ng·h/mL; in [15], 21500 ng·h/mL. Also, in [5], the F is 159%. Further, the time to peak (Tmax) in [8] and in [9] was 0.25 h in each case. Further, in [10], the clearance – broadly, the volume of plasma or blood freed of the substance per unit of time – worked out at 28 mL/min/kg. The Cmax (as a rule, the maximum level reached in the sampled fluid or tissue) in data set [11] came out at 1530 ng/mL; in [12] it was 312 ng/mL; in data set [18], 2750 ng/mL. The half-inhibitory concentration (IC50) (usually the concentration that gives 50% inhibition) in [13] stood at 0.25 µM; in data set [14], 6.3 µM; in data set [16] it was 0.018 µM. In addition, the MST in data set [17] came to 12.3 days. For the same compound, the apparent clearance CL/F (usually clearance divided by bioavailability, as obtained after extravascular dosing) in data set [19] is 7.8 mL/min/kg. Moreover, the Vz/F in data set [20] was 6.2 L/kg.
With `CN[C@H](CC(C)C)C(=O)N[C@H]1C(=O)N[C@@H](CC(N)=O)C(=O)N[C@H]2C(=O)N[C@H]3C(=O)N[C@H](C(=O)N[C@H](C(=O)O)c4cc(O)cc(O)c4-c4cc3ccc4O)[C@H](O)c3ccc(c(Cl)c3)Oc3cc2cc(c3O[C@@H]2O[C@H](CO)[C@@H](O)[C@H](O)[C@H]2O[C@H]2C[C@](C)(N)[C@H](O)[C@H](C)O2)Oc2ccc(cc2Cl)[C@H]1O` [VANCOMYCIN], in data set [21], the MST was found to be 12 days.

These data come from ChEMBL document CHEMBL4325886, “Synthesis and SAR studies of novel benzodiazepinedione-based inhibitors of Clostridium difficile (C. difficile) toxin B (TcdB)” (Bioorg Med Chem Lett, 2018).
